Source: ChEMBL document CHEMBL1275442, “Pharmacokinetics and tissue distribution of anidulafungin in rats” (Antimicrob Agents Chemother, 2008)

Tests used:
Format in all cases: ADME, organism-based
Lung [1] = experiment: Drug level in Long Evans rat lung assessed as radioactivity per gram of tissue at 5 mg/kg, iv administered as single bolus dose measured 72 hrs postdose by autoradiography; parameters: dose 5 mg/kg, route intravenous; settings: in vivo
Procedure, shortened: (§1)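 Male pigmented Long Evans (HsdBlu:LE) rats, 7.5 weeks old, 202 to 217 g, single iv [¹⁴C]anidulafungin; one rat per sampling time. Euthanized by isoflurane and cardiac-puncture exsanguination. Sagittal whole-body sections quantified by phosphorimaging autoradiography, single samples corrected for section thickness across multiple sections per tissue. Concentrations (μg eq/g drug-derived radioactivity) interpolated from least-squares standard curves per scan.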

Kidney [2] = experiment: AUC (0 to 24 hrs) in F344 rat kidney at 5 mg/kg, iv administered as single bolus dose; parameters: time < 24 hr, dose 5 mg/kg, route intravenous; settings: in vivo
Procedure, shortened: (§2)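 Male F344 rats, 10–11 weeks, 223.6–243.8 g, given one IV dose of [¹⁴C]anidulafungin, 5 mg/kg, over about 5 min. Tissues and blood sampled at 0.083–72 h (n = 3 rats per time). Parent drug measured by HPLC; LLOQ/ULOQ were 20/5,120 ng/ml for plasma and 220/56,320 ng/g for tissue. Noncompartmental parameters taken from the composite mean profile.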

Muscle tissue [3] = experiment: AUC (0 to 24 hrs) in F344 rat muscle at 5 mg/kg, iv administered as single bolus dose; parameters: time < 24 hr, dose 5 mg/kg, route intravenous; settings: in vivo; procedure, shortened: as §2
Cerebrospinal fluid [4] = experiment: Drug level in Long Evans rat cerebrospinal fluid assessed as radioactivity per gram of tissue at 5 mg/kg, iv administered as single bolus dose measured 24 hrs postdose by autoradiography; parameters: dose 5 mg/kg, route intravenous; settings: in vivo; procedure, shortened: as §1
[5] = Drug level in Long Evans rat eye assessed as radioactivity per gram of tissue at 5 mg/kg, iv administered as single bolus dose measured 6 hrs postdose by autoradiography; parameters: dose 5 mg/kg, route intravenous; settings: in vivo; procedure, shortened: as §1
Muscle tissue [6] = experiment: Drug level in Long Evans rat muscle assessed as radioactivity per gram of tissue at 5 mg/kg, iv administered as single bolus dose measured 12 hrs postdose by autoradiography; parameters: dose 5 mg/kg, route intravenous; settings: in vivo; procedure, shortened: as §1
Zone of skin [7] = experiment: Cmax in F344 rat skin assessed as total compound-derived radioactivity per gram of tissue at 5 mg/kg, iv administered as single bolus dose […]; parameters: dose 5 mg/kg, route intravenous; settings: in vivo
Procedure, shortened: (§3)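 Same F344 study: single 5 mg/kg IV [¹⁴C]anidulafungin given over about 5 min. Total drug-derived radioactivity (parent plus metabolites) counted by liquid scintillation, in […]. Noncompartmental analysis of the composite mean profile.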

Cerebrum = experiment: Drug level in Long Evans rat cerebrum assessed as radioactivity per gram of tissue at 5 mg/kg, iv administered as single bolus dose measured 24 hrs postdose by autoradiography; parameters: dose 5 mg/kg, route intravenous; settings: in vivo; procedure, shortened: as §1
Spleen [8] = experiment: Half life in F344 rat spleen assessed as total compound-derived radioactivity at 5 mg/kg, iv administered as single bolus dose […]; parameters: dose 5 mg/kg, route intravenous; settings: in vivo
Procedure, shortened: (§4)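 Male F344 rats, 10 to 11 weeks old and 223.6 to 243.8 g, got one iv dose of [14C]anidulafungin at 5 mg/kg over about 5 min. Blood, CSF, kidney, liver, lung, quadriceps, spleen and skin were sampled predose and at 0.083 to 72 h, 3 rats per time. Total radioactivity (parent plus metabolites) was measured by liquid scintillation counting. Parameters were noncompartmental, from a composite mean profile.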

Spleen [9] = experiment: Drug level in Long Evans rat spleen assessed as radioactivity per gram of tissue at 5 mg/kg, iv administered as single bolus dose measured 168 hrs postdose by autoradiography; parameters: dose 5 mg/kg, route intravenous; settings: in vivo
Procedure, shortened: (§5)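 Male pigmented Long Evans (HsdBlu:LE) rats, 7.5 weeks old and 202 to 217 g, got a single iv dose of [14C]anidulafungin at 5 mg/kg. One rat per time point (0.5, 6, 12, 24, 72, 168 h) was euthanised by isoflurane and cardiac-puncture exsanguination. Sagittal whole-body sections were quantified by phosphorimaging. Samples were thickness-corrected, and concentrations (μg eq/g) were interpolated from least-squares standard curves.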

Liver [10] = experiment: Half life in F344 rat liver assessed as total compound-derived radioactivity at 5 mg/kg, iv administered as single bolus dose […]; parameters: dose 5 mg/kg, route intravenous; settings: in vivo; procedure, shortened: as §4
Kidney [11] = experiment: Drug level in Long Evans rat kidney assessed as low disposition of radioactivity per gram of tissue at 5 mg/kg, iv administered as single bolus dose measured 168 hrs postdose by autoradiography; parameters: dose 5 mg/kg, route intravenous; settings: in vivo; procedure, shortened: as §1
Liver [12] = experiment: AUC (0 to infinity) in F344 rat liver assessed as total compound-derived radioactivity per gram of tissue at 5 mg/kg, iv administered as single bolus dose […]; parameters: time infinity, dose 5 mg/kg, route intravenous; settings: in vivo; procedure, shortened: as §3
[13] = Cmax in F344 rat lung at 5 mg/kg, iv administered as single bolus dose after 5 min by HPLC method; parameters: dose 5 mg/kg, route intravenous; procedure, shortened: as §2
Lung [14] = experiment: Tmax in F344 rat lung assessed as total compound-derived radioactivity at 5 mg/kg, iv administered as single bolus dose […]; parameters: dose 5 mg/kg, route intravenous; settings: in vivo; procedure, shortened: as §4
Zone of skin [15] = experiment: AUC (0 to 24 hrs) in F344 rat skin at 5 mg/kg, iv administered as single bolus dose; parameters: time < 24 hr, dose 5 mg/kg, route intravenous; settings: in vivo; procedure, shortened: as §2
Kidney [16] = experiment: AUC (0 to infinity) in F344 rat kidney at 5 mg/kg, iv administered as single bolus dose; parameters: time infinity, dose 5 mg/kg, route intravenous; settings: in vivo; procedure, shortened: as §2
Cerebrospinal fluid [17] = experiment: AUC (0 to 24 hrs) in F344 rat cerebrospinal fluid assessed as total compound-derived radioactivity per gram of tissue at 5 mg/kg, iv administered as single bolus dose […]; parameters: time < 24 hr, dose 5 mg/kg, route intravenous; settings: in vivo; procedure, shortened: as §3
Zone of skin [18] = experiment: AUC (0 to 24 hrs) in F344 rat skin assessed as total compound-derived radioactivity per gram of tissue at 5 mg/kg, iv administered as single bolus dose […]; parameters: time < 24 hr, dose 5 mg/kg, route intravenous; settings: in vivo; procedure, shortened: as §3
[19] = Tmax in F344 rat spleen at 5 mg/kg, iv administered as single bolus dose by HPLC method; parameters: dose 5 mg/kg, route intravenous
Procedure, shortened: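 F344 males, 10 to 11 weeks old and 223.6 to 243.8 g, got a single 5 mg/kg iv dose of [14C]anidulafungin over about 5 min. Plasma and tissues were collected predose and at 0.083 to 72 h, n = 3 per time point. Parent drug was quantified by HPLC-UV, with LLOQ/ULOQ of 20/5,120 ng/ml in plasma and 220/56,320 ng/g in tissue. Noncompartmental parameters came from a composite mean concentration-time profile.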

Zone of skin [20] = experiment: Drug level in Long Evans rat skin assessed as radioactivity per gram of tissue at 5 mg/kg, iv administered as single bolus dose measured 168 hrs postdose by autoradiography; parameters: dose 5 mg/kg, route intravenous; settings: in vivo; procedure, shortened: as §5
Kidney [21] = experiment: AUC (0 to infinity) in F344 rat kidney assessed as total compound-derived radioactivity per gram of tissue at 5 mg/kg, iv administered as single bolus dose […]; parameters: time infinity, dose 5 mg/kg, route intravenous; settings: in vivo; procedure, shortened: as §3
Kidney [22] = experiment: Drug level in Long Evans rat kidney assessed as high disposition of radioactivity per gram of tissue at 5 mg/kg, iv administered as single bolus dose measured 12 hrs postdose by autoradiography; parameters: dose 5 mg/kg, route intravenous; settings: in vivo; procedure, shortened: as §1
Blood = experiment: AUC (0 to 24 hrs) in F344 rat blood assessed as total compound-derived radioactivity per gram of tissue at 5 mg/kg, iv administered as single bolus dose […]; parameters: time < 24 hr, dose 5 mg/kg, route intravenous; settings: in vivo; procedure, shortened: as §3
Spleen [23] = experiment: Drug level in Long Evans rat spleen assessed as radioactivity per gram of tissue at 5 mg/kg, iv administered as single bolus dose measured 72 hrs postdose by autoradiography; parameters: dose 5 mg/kg, route intravenous; settings: in vivo; procedure, shortened: as §5
Liver [24] = experiment: Drug level in Long Evans rat liver assessed as low disposition of radioactivity per gram of tissue at 5 mg/kg, iv administered as single bolus dose measured 24 hrs postdose by autoradiography; parameters: dose 5 mg/kg, route intravenous; settings: in vivo; procedure, shortened: as §1
Kidney [25] = experiment: Drug level in Long Evans rat kidney assessed as low disposition of radioactivity per gram of tissue at 5 mg/kg, iv administered as single bolus dose measured 0.5 hrs postdose by autoradiography; parameters: dose 5 mg/kg, route intravenous; settings: in vivo; procedure, shortened: as §1

Compound CCCCCOc1ccc(-c2ccc(-c3ccc([14C](=O)N[C@H]4C[C@@H](O)[C@@H](O)NC(=O)[C@@H]5[C@@H](O)[C@@H](C)CN5C(=O)[C@H]([C@@H](C)O)NC(=O)[C@H]([C@H](O)[C@@H](O)c5ccc(O)cc5)NC(=O)[C@@H]5C[C@@H](O)CN5C(=O)[C@H]([C@@H](C)O)NC4=O)cc3)cc2)cc1 [14C-ANIDULAFUNGIN] has a Drug uptake (Lung [1]) of 4.24 ugequiv, an AUC (Kidney [2]) of 517.32 µg·h/g and an AUC (Muscle tissue [3]) of 54.33 µg·h/g. For the same compound, the Drug uptake (Cerebrospinal fluid [4]) was 8.92 ugequiv, the Drug uptake [5] was 1.74 ugequiv and the Drug uptake (Muscle tissue [6]) was 1.39 ugequiv. The Cmax (Zone of skin [7]) was 5.4 ugequiv/g, the Drug uptake (Cerebrum) was 0.26 ugequiv and the t1/2 (Spleen [8]) was 40.3 h. For the same compound, the Drug uptake (Spleen [9]) was 1.53 ugequiv, the t1/2 (Liver [10]) was 69.2 h and the Drug uptake (Kidney [11]) was 0.7 ugequiv. For the same compound, the AUC (Liver [12]) was 2656.38 ugequiv.hr/g, the Cmax [13] was 31100 ng/g and the Tmax (Lung [14]) was 4.98 min. It also gave an AUC (Zone of skin [15]) of 102.72 µg·h/g, an AUC (Kidney [16]) of 658.93 µg·h/g and an AUC (Cerebrospinal fluid [17]) of 0.61 ugequiv.hr/g. It also gave an AUC (Zone of skin [18]) of 190.73 ugequiv.hr/g, a Tmax [19] of 30 min and a Drug uptake (Zone of skin [20]) of 2.48 ugequiv. For the same compound, the AUC (Kidney [21]) was 1437.94 ugequiv.hr/g, the Drug uptake (Kidney [22]) was 14.1 ugequiv and the AUC (Blood) was 203.14 ugequiv.hr/g. It also gave a Drug uptake (Spleen [23]) of 4.37 ugequiv, a Drug uptake (Liver [24]) of 14.7 ugequiv and a Drug uptake (Kidney [25]) of 9.18 ugequiv.
